ChEMBL document CHEMBL2424598, “Identification and optimization of pteridinone Toll-like receptor 7 (TLR7) agonists for the oral treatment of viral hepatitis” (J Med Chem, 2013)

Legend:
[1] = tested on: Cynomolgus monkey; assay: Agonist activity at […] in cynomolgus monkey assessed as increase of serum IFNalpha level at 0.1 mg/kg, iv after 1 to 24 hrs by ELISA; type: functional, Macaca fascicularis
How it was run: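 Healthy male cynomolgus monkeys, n = 3 per group, dosed either by 30 min iv infusion or orally. Serum was sampled predose and at 1, 2, 4, 8, 12 and 24 h postdose. IFN-α was measured by species-specific ELISA (limit of detection 130 pg/mL) and reported as mean peak serum level ± SD.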

[2] = Cmax in cynomolgus monkey at 2 mg/kg, po; type: ADME, organism-based, Macaca fascicularis; design: dose 2 mg/kg, route oral; settings: in vivo
How it was run: (§1)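 Male cynomolgus monkeys, n = 3 per group, received a 30 min iv infusion or an oral dose. Compound was measured in serum (limit of quantitation 0.04 ng/mL), and Cmax is reported as the group mean.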

[3] = Cmax in cynomolgus monkey at 0.3 mg/kg, po; type: ADME, organism-based, Macaca fascicularis; design: dose 0.3 mg/kg, route oral; settings: in vivo; how it was run: as §1
[4] = Cmax in cynomolgus monkey at 0.1 mg/kg, po; type: ADME, organism-based, Macaca fascicularis; design: dose 0.1 mg/kg, route oral; settings: in vivo; how it was run: as §1
[5] = Cmax in cynomolgus monkey at 0.1 mg/kg, iv; type: ADME, organism-based, Macaca fascicularis; design: dose 0.1 mg/kg, route intravenous; settings: in vivo; how it was run: as §1
[6] = Half life in dog liver microsomes; type: ADME, Canis lupus familiaris, Microsome
[7] = Half life in rat liver microsomes; type: ADME, Microsome
[8] = biological target: T1, Toll-like receptor 8 (Homo sapiens, UniProt Q9NR97); assay: Agonist activity at human TLR8 expressed in HEK293 cells by reporter based assay; type: cell-based
T1 sequence (Q9NR97 whole entry): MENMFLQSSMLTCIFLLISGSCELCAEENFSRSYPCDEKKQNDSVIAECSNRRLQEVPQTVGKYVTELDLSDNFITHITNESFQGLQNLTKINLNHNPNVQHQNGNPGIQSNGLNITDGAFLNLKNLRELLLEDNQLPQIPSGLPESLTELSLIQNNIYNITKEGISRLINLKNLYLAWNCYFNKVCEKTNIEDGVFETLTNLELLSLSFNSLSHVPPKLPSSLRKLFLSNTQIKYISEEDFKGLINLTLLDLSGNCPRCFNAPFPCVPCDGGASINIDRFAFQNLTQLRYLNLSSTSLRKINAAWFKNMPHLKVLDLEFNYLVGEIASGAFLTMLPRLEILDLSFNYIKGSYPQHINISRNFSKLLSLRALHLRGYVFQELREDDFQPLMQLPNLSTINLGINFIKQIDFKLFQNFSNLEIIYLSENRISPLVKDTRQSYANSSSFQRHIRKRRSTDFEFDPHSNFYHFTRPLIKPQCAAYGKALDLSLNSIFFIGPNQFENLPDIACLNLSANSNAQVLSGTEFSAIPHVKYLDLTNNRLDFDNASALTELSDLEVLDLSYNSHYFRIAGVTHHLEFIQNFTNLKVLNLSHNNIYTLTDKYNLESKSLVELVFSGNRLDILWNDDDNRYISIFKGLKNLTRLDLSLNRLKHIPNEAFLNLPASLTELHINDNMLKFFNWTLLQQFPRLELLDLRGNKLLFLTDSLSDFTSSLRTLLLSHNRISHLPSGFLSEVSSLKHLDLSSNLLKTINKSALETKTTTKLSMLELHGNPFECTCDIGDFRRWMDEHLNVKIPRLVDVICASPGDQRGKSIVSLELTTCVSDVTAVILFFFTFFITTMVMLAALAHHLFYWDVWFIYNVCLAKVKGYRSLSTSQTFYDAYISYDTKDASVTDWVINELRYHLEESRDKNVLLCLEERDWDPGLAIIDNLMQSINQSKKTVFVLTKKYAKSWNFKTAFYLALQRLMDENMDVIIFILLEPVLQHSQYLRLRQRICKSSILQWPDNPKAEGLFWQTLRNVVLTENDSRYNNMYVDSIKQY
How it was run: (§2)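 HEK293 reporter cell lines, each expressing a single human TLR, with compound titrated up to 100 μM. EC50 taken for TLR7 and TLR8 activation.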

[9] = biological target: T2, Toll-like receptor 7 (Homo sapiens, UniProt Q9NYK1); assay: Agonist activity at human TLR7 expressed in HEK293 cells by reporter based assay; type: cell-based; how it was run: as §2
T2 sequence (Q9NYK1 whole entry): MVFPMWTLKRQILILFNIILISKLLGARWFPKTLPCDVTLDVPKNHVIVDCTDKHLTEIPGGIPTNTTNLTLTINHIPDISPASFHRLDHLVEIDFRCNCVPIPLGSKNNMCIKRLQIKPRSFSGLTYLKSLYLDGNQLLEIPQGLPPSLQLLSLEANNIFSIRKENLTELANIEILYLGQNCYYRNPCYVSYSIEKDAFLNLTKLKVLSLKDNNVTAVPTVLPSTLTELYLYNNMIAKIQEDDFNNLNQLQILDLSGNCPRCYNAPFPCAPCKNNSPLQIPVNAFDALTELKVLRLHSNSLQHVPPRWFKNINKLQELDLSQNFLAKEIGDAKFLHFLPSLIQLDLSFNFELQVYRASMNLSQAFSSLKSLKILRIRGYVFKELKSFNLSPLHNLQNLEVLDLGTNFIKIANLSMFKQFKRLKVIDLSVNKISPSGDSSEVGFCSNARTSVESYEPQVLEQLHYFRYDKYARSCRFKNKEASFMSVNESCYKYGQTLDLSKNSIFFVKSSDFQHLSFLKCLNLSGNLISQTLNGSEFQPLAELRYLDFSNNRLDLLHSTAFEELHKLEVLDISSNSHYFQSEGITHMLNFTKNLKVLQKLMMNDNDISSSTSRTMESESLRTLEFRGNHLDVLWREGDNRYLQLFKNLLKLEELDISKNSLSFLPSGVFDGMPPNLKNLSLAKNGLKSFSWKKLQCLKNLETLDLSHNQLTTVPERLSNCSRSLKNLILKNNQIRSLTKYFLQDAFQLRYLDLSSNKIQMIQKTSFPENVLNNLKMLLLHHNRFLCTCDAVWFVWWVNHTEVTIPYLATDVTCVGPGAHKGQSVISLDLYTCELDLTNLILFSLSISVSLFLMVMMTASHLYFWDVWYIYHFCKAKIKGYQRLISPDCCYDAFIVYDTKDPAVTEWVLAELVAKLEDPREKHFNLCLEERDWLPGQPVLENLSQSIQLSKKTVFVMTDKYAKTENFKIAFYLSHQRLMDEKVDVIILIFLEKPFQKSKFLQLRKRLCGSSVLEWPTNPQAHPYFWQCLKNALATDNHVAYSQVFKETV

[10] = organism: Homo sapiens; assay: Selectivity ratio of MEC for TLR8-mediated TNFalpha production in human PBMC to MEC for TLR7-mediated IFNalpha production in human PBMC
How it was run: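 Cryopreserved human PBMCs came from leukapheresis of a single healthy donor selected as a consistent responder. Cells were incubated with compound for 24 h over an eight-point concentration range, and cytokine release was measured. MEC is the lowest concentration giving cytokine levels at least 3-fold above untreated cultures, determined per cytokine.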

[11] = biological target: T3, Toll-like receptor 7 (Homo sapiens) (UniProt Q9NYK1); assay: Agonist activity at TLR7-mediated IFNalpha production in human PBMC assessed as minimum concentration of compound necessary to generate >3 fold of cytokine levels relative to control
T3 sequence (whole entry): T2 sequence (Q9NYK1 whole entry)
How it was run: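 Cryopreserved PBMCs from leukapheresis of a single healthy human donor, chosen as a consistent, robust responder to TLR7 agonist stimulation. Cells were incubated with compound for 24 h over an eight-point concentration range. Secreted IFN-α was measured to build dose-response curves. MEC was taken as the lowest concentration giving cytokine levels ≥3-fold over untreated control cultures.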

- Cmax [2]: 66.4 ng/mL
- Cmax [3]: 4.6 ng/mL
- Cmax [4]: 1.6 ng/mL
- Cmax [5]: 128 ng/mL
- half-life [6]: 58.6 min
- half-life [7]: 5.4 min
- EC50 [8]: 9 µM
- EC50 [9]: 0.29 µM
- Ratio [10]: 100
- MEC [11]: 3 nM
SMILES: CCCCOc1nc(N)c2c(n1)N(Cc1cccc(CN3CCCC3)c1)CC(=O)N2 [VESATOLIMOD]
- Activity [1]: 1840 pg/mL
